Each compound was assayed against T1, OR2J2 (Homo sapiens) (UniProt O76002). Conditions: stereoisomer not certain.
T1 sequence (whole entry): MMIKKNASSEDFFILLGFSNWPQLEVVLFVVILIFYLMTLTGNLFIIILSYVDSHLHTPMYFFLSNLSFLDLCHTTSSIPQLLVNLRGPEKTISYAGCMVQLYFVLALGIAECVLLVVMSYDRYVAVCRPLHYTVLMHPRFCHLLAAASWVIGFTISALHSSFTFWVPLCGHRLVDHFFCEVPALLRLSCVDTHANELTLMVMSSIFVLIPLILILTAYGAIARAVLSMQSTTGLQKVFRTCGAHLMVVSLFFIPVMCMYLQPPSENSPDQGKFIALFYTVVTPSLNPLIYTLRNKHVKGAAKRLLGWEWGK
In short: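 Whether a receptor–molecule pair is responsive (active) rests on the original authors' judgment that its measured signal was statistically different from baseline. Pairs without that judgment are non-responsive (inactive). Sources used varied assay methods, commonly transient luciferase assays in mammalian cell lines.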

Compound	odorant receptor agonist call;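 further: active if original authors judged signal statistically different from baseline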
CCCCCCCCCS	inactive
CC(=O)OCC=C(C)C	inactive
C=CCOC(=O)CCCCCC	inactive
CCCCCO	inactive
CCCCCC1=C(C)CCC1=O	inactive
CCOC(=O)C(C)C	inactive
CCCCCCCC(C)=O	inactive
CCCCOC=O	inactive
CCC(=O)O	inactive
CC(C)=CCCC(C)CCO (stereo not given)	inactive
CCCC(=O)C(C)=O	inactive
CCCCCCC(C)=O	inactive
CCCCCCCCCO	active
CCCCCCO	inactive
CCCCC(=O)CC	inactive
O=C1Cc2ccccc2O1	inactive
CCCCCCCO	active
C=C(C)C1CCC(C)C(=O)C1 (stereo not given)	inactive
c1ccccc1	inactive
CCCCC(=O)O	inactive
CC12CCC(CC1=O)C2(C)C (stereo not given)	inactive
CCCCC(C)=O	inactive
CCCCCCC(=O)[O-].[H+]	inactive
CCCCCCOC(C)=O	inactive
CCCCCCCCC(=O)O	inactive
CCCCOC(=O)C(C)OC(=O)CCC (stereo not given)	inactive
CCCCCCCCCC(=O)[O-].[H+]	inactive
CC(=O)Oc1ccccc1	inactive
CCCC(C)=O	inactive
CCC(C(=O)O)c1ccccc1 (stereo not given)	inactive
